The record followed here is BindingDB's records for doi:10.1016/j.bmc.2018.07.042 (Human Biomolecular Research Institute, 2018).

The target of one experiment is T1, Cellular tumor antigen p53 (Homo sapiens, UniProt P04637). Description: Induction of p53 transcriptional activity (unknown origin) expressed in HEK293 cells coexpressing TK-driven Rluc after 20 to 22 hrs by luciferase reporter gene assay. In outline: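 Transient transfection of HEK-293 cells with a p53-Luc vector (13x p53-binding consensus response element) plus TK-driven Renilla luciferase for normalization. Protocol was as for the Wnt reporter, but final serum was 2.5%. Cells were treated or given DMSO for 20-22 h in triplicate. Firefly/Renilla signal relative to DMSO was fit by nonlinear regression for […].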
T1 sequence (P04637 whole entry): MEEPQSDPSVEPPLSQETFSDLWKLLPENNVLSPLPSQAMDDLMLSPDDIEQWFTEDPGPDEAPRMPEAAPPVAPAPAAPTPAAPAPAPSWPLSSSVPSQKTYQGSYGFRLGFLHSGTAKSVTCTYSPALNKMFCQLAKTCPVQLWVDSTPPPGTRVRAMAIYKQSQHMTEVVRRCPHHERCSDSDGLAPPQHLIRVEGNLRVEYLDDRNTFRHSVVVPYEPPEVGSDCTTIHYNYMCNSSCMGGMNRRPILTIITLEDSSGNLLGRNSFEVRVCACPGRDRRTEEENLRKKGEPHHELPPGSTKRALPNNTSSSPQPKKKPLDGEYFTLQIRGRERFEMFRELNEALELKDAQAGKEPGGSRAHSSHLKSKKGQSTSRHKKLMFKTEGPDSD
(In general: Reporter assays use an easily measured gene product as a stand-in for the process of interest.)
In general, EC50 refers to the concentration at which the effect is half-maximal. For the molecule `COc1ccc2c(c1)CCCN2S(=O)(=O)c1ccc(N2CCCC2=O)cc1`, the response was half-maximal at 9 nM (EC50).

As for `CN1CCN(S(=O)(=O)c2ccc(N3CCCC3)cc2)c2ccccc21`, the EC50 turned out to be 65 nM.

Consider `Cc1ccc2c(c1)CCCN2S(=O)(=O)c1ccc(N2CCCC2=O)cc1`, for which it took 4 nM to reach a half-maximal effect (EC50). In turn, `COc1ccc2c(c1)N(C)CCN2S(=O)(=O)c1ccc(N2CCCC2=O)cc1` gave an EC50 of 4 nM. `CC(C)(C)c1ccc2c(c1)CCCN2S(=O)(=O)c1ccc(N2CCCC2=O)cc1` came in with an EC50 of 152 nM. The same measure, in the same setting: under `O=S(=O)(c1ccc(-n2cncn2)cc1)N1CCCc2ccccc21` stands greater than 5000 nM; under `CCCN(c1ccccc1)S(=O)(=O)c1ccc(N2CCCC2=O)cc1`, 158 nM; under `CN1CCN(S(=O)(=O)c2ccc(N3CCC=N3)cc2)c2ccccc21`, 74 nM.

`O=C1CCCN1c1ccc(S(=O)(=O)N2CCCc3ccccc32)cc1`: it took 12 nM to reach a half-maximal effect (EC50).

As for `CN1CCN(S(=O)(=O)c2ccc(N3CCCC3=O)cc2)c2ccccc21`, the EC50 worked out at 2 nM.

The target in the next experiment is T1, Cellular tumor antigen p53. Description: Activation of p53 in human MCF7 cell lysates assessed as increase in total p53 protein level by Western blot analysis. On the technique in general: In western blotting, separated proteins are transferred to a membrane and probed.
On to `CN1CCN(S(=O)(=O)c2ccc(N3CCCC3=O)cc2)c2ccccc21`, for which the EC50 was determined as 18 nM.
